# From PubChem
# The list is not random: actives were taken first. Their share in the collection is about 3.1%.
# Ecoli rRNA inh: inhibits bacterial ribosomal RNA function over humanized ribosomes | hit rate 1.6% among 350,000 | GFP signal change (wild-type ribosome), % (concentration not given with the values) | E. coli WT GFP vs humanized-ribosome RFP mutants, fluorescence, 24 h; active compounds read low; DMSO median 0, no signal -100;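 active = significant combined selectivity score with lowered wild-type GFP, culture density cut under 30%, mutant RFP and density less affected; inactive = any of these conditions unmet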
# Cneo AK release: Cryptococcus neoformans lysis via adenylate kinase release; C. neoformans lysis, adenylate kinase release luminescence, 4 h; normalised: neutral wells 0, clomiphene wells 100; lysis activity, % at 15 µM; hit rate 0.2% among 360,000; AID 651654;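 active = mean lysis activity across replicates of at least 80%, whatever share of replicates individually reach that level; inactive = mean lysis activity below 80%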
#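 Signal: Adenylate kinase release luminescence | Assay system: Log-phase Cryptococcus neoformans yeast cells | Input: Cells at 5 × 10^6 per mL | Buffer or medium: Fresh YPD growth medium | Compound: Single dose | Schedule: Static 4 h at 37 °C with compound, 1 h detection | Controls: Clomiphene | Read-out: Luminescence rise reflecting yeast cell lysis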
# miR122 inh: inhibitors of miR-122 in Huh7 cells; Huh7 miR-122 Renilla luciferase sensor, 48 h; neutral wells = 0, positive control = 100; activation (reporter increase), % at 12.5 µM; hit rate 0.3% among 340,000;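 active = mean replicate activation score at least 90 and every replicate individually at or above 90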;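 also: higher luciferase means less miR-122 activity so hits act as miR-122 inhibitors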
# E-selectin induc: E-selectin induction on HUVECs; P16581; HUVEC E-selectin immunofluorescence imaging; normalized: neutral wells 0, TNF-alpha wells 100; activation, % at 7.58 µM; hit rate 0.37% among 260,000; AID 686992;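 active = mean E-selectin-positive cell signal at least 10% of the positive control, reached in at least 60% of replicates, without over 20% cell loss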
# Target sequence (P16581 whole entry, looked up): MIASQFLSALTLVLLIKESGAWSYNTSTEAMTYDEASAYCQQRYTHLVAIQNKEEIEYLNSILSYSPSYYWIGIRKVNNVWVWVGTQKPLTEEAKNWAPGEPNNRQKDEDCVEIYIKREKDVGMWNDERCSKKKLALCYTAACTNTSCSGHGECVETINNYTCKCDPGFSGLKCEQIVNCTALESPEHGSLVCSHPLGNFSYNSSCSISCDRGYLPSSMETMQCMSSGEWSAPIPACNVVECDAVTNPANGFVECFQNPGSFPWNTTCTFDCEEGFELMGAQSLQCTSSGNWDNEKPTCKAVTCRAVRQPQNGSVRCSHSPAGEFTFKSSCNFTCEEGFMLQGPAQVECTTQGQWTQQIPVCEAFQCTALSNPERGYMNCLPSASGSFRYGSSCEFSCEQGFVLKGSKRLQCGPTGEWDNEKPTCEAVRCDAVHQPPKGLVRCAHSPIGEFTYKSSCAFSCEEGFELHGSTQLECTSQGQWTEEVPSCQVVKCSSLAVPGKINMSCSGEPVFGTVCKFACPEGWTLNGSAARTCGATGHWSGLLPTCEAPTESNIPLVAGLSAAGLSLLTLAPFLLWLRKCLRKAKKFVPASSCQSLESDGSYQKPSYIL
#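 Read-out basis: % PE-positive cells; Test system: HUVEC primary endothelial cells; Technique: immunofluorescence imaging; Dosing: single-point compound dose.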
# DENV2 CPE rescue: protects cells from dengue virus 2 cytopathic effect; DENV2-infected cells, cytopathic effect rescue, plate reader; CPE inhibition, % at 9.99 µM; hit rate 1.7% among 350,000; AID 651640; in the data active = CPE inhibition above about 20%, passing the limit was not always enough; tested in BHK-21 cells;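 also: 0% = median of neutral control wells and 100% = median of positive control wells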
# * = called active by the depositor; . = not tested or not shown; ! = not confirmed by another sample; [ ] = remark or other dose.
SMILES,Ecoli rRNA inh,Cneo AK release,miR122 inh,E-selectin induc,DENV2 CPE rescue
C[C@@H]1CCCCO[C@H](CN(C)C(=O)Nc2ccccc2)[C@@H](C)CN([C@H](C)CO)C(=O)c2cc(NC(=O)c3ccccc3)ccc2O1,-2,-10,8[16.7 µM],.,-7
C[C@@H]1CN([C@@H](C)CO)C(=O)Cc2cc(NC(=O)Cc3cn(C)c4ccccc34)ccc2O[C@@H]1CN(C)CC1CC1,1,-1,-2[16.7 µM],1,-11
C/C(=N\NC(=O)C1CC1)c1ccc(Cl)cc1,9,.,-6,121*,9
O=C(CN1c2ccccc2Sc2ccccc21)N/N=C/c1ccc([N+](=O)[O-])cc1,-24*,0,-4,0,13
COCC(=O)Nc1ccc2c(c1)C(=O)N(C)C[C@@H](OC)[C@H](C)CN(C(=O)c1ccccn1)[C@H](C)CO2,2,-2,.,0,-5
C[C@@H]1CN([C@H](C)CO)C(=O)c2cc(NS(=O)(=O)c3cccs3)ccc2O[C@H]1CN(C)S(C)(=O)=O,-1,-4,-8[16.7 µM],33*,-3
Cc1ccc(S(=O)(=O)NCC[C@H]2CC[C@H](NC(=O)NC(C)C)[C@@H](CO)O2)cc1,4,-2,.,0,3
c1ccc(-c2csc(NC3=NCCCCC3)n2)cc1,7,0,1,0,0
COc1ccc(CN(C)C(=O)COC(=O)c2c(-c3ccccc3Cl)noc2C)cc1,-27*,0,-9,.,-2
CCCc1ccc(C(=O)NNc2ccccc2F)cc1,-9,.,.,55*,-10
COc1ccc2nc(SCC(=O)NCCc3ccccc3)[nH]c2c1,-24*,.,.,.,3
COc1ccc2c(c1)CC/C(=C/c1cc(OC)c(OC)c(OC)c1)C2=O,-20*,.,3,3,9
O=C(c1ccccc1)C1C(c2ccccc2)C1[N+](=O)[O-] (stereo not drawn),-7,-3,5,0,-3
COc1ccc2c3c([nH]c2c1)[C@H](CO)N(C(=O)c1ccccc1)CC31CCN(C)CC1,-1,.,.,0,11
CCCCNC(=O)c1onc(CSc2cc(C)ccc2C)c1C(=O)O,-40*,1,-6,0,-4
COc1ccccc1N1CCN(c2ccc([N+](=O)[O-])cn2)CC1,-21*,-1,-12,.,-1
COc1ccc(CN(C)C[C@@H]2Oc3ccc(NS(=O)(=O)c4cccs4)cc3CC(=O)N([C@@H](C)CO)C[C@H]2C)cc1,-2,.,.,.,-4
CCC(C)NC(=O)c1cn(-c2cccc(OC)c2)c(=O)c2ccccc12 (stereo not drawn),6,3,1,1,6
CCCCNC(=O)N1c2ccccc2CC1C (stereo not drawn),13,.,11,155*,-11
C[C@@H]1CN([C@H](C)CO)C(=O)c2cc(-c3ccccc3F)cnc2O[C@H]1CN(C)Cc1ccc(F)cc1,1,-3,18[16.7 µM],0,29*
CCCNC(=O)N1CC2(C1)CN(C(=O)NC(C)C)[C@@H](CO)c1c2c2ccc(OC)cc2n1C,1,.,.,.,.
C[C@H](CO)N1C[C@H](C)[C@H](CN(C)C(=O)Nc2cccc(F)c2)Oc2ncc(C#CCN(C)C)cc2C1=O,8,97*,4[16.7 µM],-5,-6
CC(=O)N(C)C[C@@H]1Oc2ncc(-c3cccc(C#N)c3)cc2C(=O)N([C@H](C)CO)C[C@H]1C,2,-13,-7[16.7 µM],0,-6
O=C(C[C@@H]1CC[C@H]2[C@@H](COC[C@@H](O)CN2Cc2cccc(C(F)(F)F)c2)O1)NCc1ccc(F)cc1,-2,-6,-13[16.7 µM],0,-24
C[C@@H]1CN([C@@H](C)CO)C(=O)c2cccc(NS(=O)(=O)c3ccccc3)c2O[C@@H]1CN(C)Cc1ccc(C(=O)Nc2ccccc2N)cc1,-6,2,181*[16.7 µM],5,-8
SMILES,Ecoli rRNA inh,Cneo AK release,miR122 inh,E-selectin induc,DENV2 CPE rescue
C[C@H](O)C#Cc1ccc2c(c1)O[C@H](CN(C)C(=O)Nc1ccccc1)[C@@H](C)CN([C@H](C)CO)S2(=O)=O,3,6,27[16.7 µM],0,9
CCCN(C)C[C@H]1Oc2cc(-c3cccnc3)ccc2S(=O)(=O)N([C@H](C)CO)C[C@H]1C,1,2,-2[16.7 µM],0,19
C/C(=N\NC(=O)c1ccccc1O)c1ccc(NC(=O)c2ccccc2)cc1,3,-1,9,0,117*
COCC(=O)N(C)C[C@@H]1Oc2cc(-c3ccccc3)ccc2S(=O)(=O)N([C@H](C)CO)C[C@H]1C,-7,-1,15[16.7 µM],1,-3
c1ccc(COCCCn2cc(-c3ccccc3)nn2)cc1,-18,1,-4,.,46*
CC(C)NC(=O)Nc1ccc2c(c1)CC(=O)N([C@@H](C)CO)C[C@@H](C)[C@H](CN(C)C(=O)Nc1ccc3c(c1)OCO3)O2,5,85*,45[16.7 µM],1,.
O=C(NCc1ccncc1)c1cccc(S(=O)(=O)Nc2ccc(F)cc2)c1,4,1,91*,0,7
O=C(/C=C/Nc1ccc(Nc2ccccc2)cc1)c1cccs1,-23*,.,.,0,0
CO[C@H]1CN(C)C(=O)c2ccc(NS(C)(=O)=O)cc2OC[C@H](C)NC[C@@H]1C,-1,.,.,.,.
Cc1ccc(S(=O)(=O)N[C@H]2C=C[C@H](CC(=O)NCCN3CCCCC3)O[C@@H]2CO)cc1,-1,7,-5[16.7 µM],0,2
Cc1ccc(S(=O)(=O)N(C)C[C@H]2OCCCC[C@@H](C)Oc3ccc(NS(=O)(=O)c4c(C)noc4C)cc3C(=O)N([C@@H](C)CO)C[C@H]2C)cc1,2,2,-7[16.7 µM],0,13
O=C(Nc1ccccc1)N[C@@H]1CC[C@@H](CCNC(=O)c2ccccc2F)O[C@H]1CO,2,107*,.,0,-9
CCOC(=O)C1=C(C)N=c2s/c(=C3\C(=O)Nc4ccccc43)c(=O)n2C1c1ccc2c(c1)OCO2 (stereo not drawn),.,4,91*,.,.
CC(=O)N1CCOc2ccc(S(=O)(=O)NCc3ccc(C)cc3)cc21,0,0,18,.,0
COc1ccc(-n2cccc2/C=C2\C(=N)N3N=C(c4ccco4)SC3=NC2=O)cc1,-23*,.,.,0,0
CC1CCCC(NCC(O)COC(c2ccc(F)cc2)c2ccc(F)cc2)C1C (stereo not drawn),-53*,9,-5,2,.
CC(=O)N1[C@H](CO)[C@@H](c2ccccc2)[C@H]1CN(CC(C)C)C(=O)c1ccccn1,1,-2,-50[16.7 µM],0,11
COC(=O)N(C)C[C@H]1OCc2cn(nn2)CCCC(=O)N([C@@H](C)CO)C[C@@H]1C,0,84*!,38[16.7 µM],3,-7
O=C(c1cccc(F)c1)N1CCN(C(=O)c2cc3nc(-c4ccco4)cc(C(F)(F)F)n3n2)CC1,-6,5,.,.,-1
C[C@H]1CN([C@@H](C)CO)C(=O)c2cc(NC(=O)Cn3cnnn3)ccc2O[C@@H]1CN(C)Cc1ccc(Oc2ccccc2)cc1,2,-2,-9[16.7 µM],48*,-3
